Drawing on ChEMBL document CHEMBL4513216, “Probing the Open Global Health Chemical Diversity Library for Multistage-Active Starting Points for Next-Generation Antimalarials” (ACS Infect Dis, 2020), this text covers cytotoxicity for 95 compounds.

The data set can be described thus: Toxicity liver stage against HepG2, at 10uM. In kind it is cell-based. The arrangement: test concentration 10 uM, cell line HepG2-A16-CD81EGFP. Conditions: human, HepG2-A16-CD81EGFP cells; read-out: INHIBITION
Summed up:
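Uninfected HepG2-A16-CD81EGFP cells, 3 × 10^3 per well, 1536-well, plated on prespotted compound at 10 μM final, parasite-free screening media added to match infected plates; puromycin 10 μM positive, DMSO 0.5% negative; run in parallel with 48 h PbLuc assay at 37 °C, 5% CO2; viability by CellTiter-Glo luminescence, normalized to controls.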
On to `CCCC(=O)NCC1CCCN(Cc2cc(C)c(C)o2)C1` (stereo not given), for which the cytotoxicity at 10 µM amounted to 8.82%.

With `Cc1nnc(CN(Cc2ccc3c(c2)OCO3)C2CCC(C)CC2)o1` (stereo not given), the cytotoxicity at 10 µM was -1.89%.

With `CCCS(=O)(=O)N1CCN(c2cc(-n3ccnc3)nc(C)n2)CC1`, the cytotoxicity at 10 µM is -1.89%.

Turning to `CCOc1ccc(Cl)c(C(=O)NCCS(N)(=O)=O)n1`, the cytotoxicity at 10 µM is -8.72%.

In the case of `CCn1c(C2CCNCC2)nn(CCCc2ccccc2)c1=O`, the cytotoxicity at 10 µM was 1.4%.

Turning to `C=C(C)COc1cccc(C(=O)NCCCc2nnn[nH]2)c1`, the cytotoxicity at 10 µM is -0.531%.

For `CCCN1CCCn2nc(CNS(=O)(=O)c3ccc(C)cc3)cc2C1`, the cytotoxicity at 10 µM came out at 1.6%.

Regarding `CCOc1cc(C(=O)N2CCCC(n3cncn3)C2)ccc1C` (stereo not given), the cytotoxicity at 10 µM is -4.35%.

As to `CC1CCN(CCNC(=O)c2ccccc2N2CCOCC2)CC1`, the cytotoxicity at 10 µM is -6.05%.

For the compound `Cc1cc(N2CCSCC2)ccc1NC(=O)N(CCO)C1CC1`, the cytotoxicity at 10 µM is -10.1%.

With `O=C(c1ccc2c(c1)CCCC2)N1CCOCC1c1ncon1` (stereo not given), the cytotoxicity at 10 µM is -7%.

As to `Cc1noc(C)c1S(=O)(=O)NCC(C)(O)c1ccc2c(c1)OCO2` (stereo not given), the cytotoxicity at 10 µM came to 0.331%.

As to `Cc1nn(C)c(N2CCOCC2)c1CNC1CCN(C2CC2)CC1`, the cytotoxicity at 10 µM was -3.96%.

`Cc1cc(C)c(CNC(=O)N2CCCC2c2cccc(F)c2)c(=O)[nH]1` (stereo not given): the cytotoxicity at 10 µM is 5.22%.

Consider `COc1nccnc1N1CCN(Cc2ccc3c(c2)OCO3)C(=O)C1`, for which the cytotoxicity at 10 µM was -1.65%.

Turning to `COc1ncccc1CNc1cc(N2CCCC2CO)ncn1` (stereo not given), the cytotoxicity at 10 µM is -12.6%.

Regarding `CN(Cc1nc(N)nc(N(C)C)n1)Cc1cccc2ccccc12`, the cytotoxicity at 10 µM was 0.554%.

Take `COCCN1CCC(c2cncc(-c3cccc(Cl)c3)n2)CC1`: the cytotoxicity at 10 µM is -29.9%.

As for `O=C(CCc1ccc2c(c1)OCO2)Nc1cccnc1-n1cncn1`, the cytotoxicity at 10 µM came to 4.98%.

On to `CCOC1COC2(CCN(CC3CC3)CC2)C1` (stereo not given), for which the cytotoxicity at 10 µM is -106%.

Turning to `Cc1ccc(NC2CCCN(Cc3ccc(Cl)cc3)C2)nn1` (stereo not given), the cytotoxicity at 10 µM is -5.98%.

On to `Cc1cc(CN2CCN(C(=O)C(C(C)C)n3cncn3)CC2)on1` (stereo not given), for which the cytotoxicity at 10 µM turned out to be 2.35%.

Take `CN1CCOCC2(CCCN(C(=O)Cc3ccncc3)C2)C1` (stereo not given): the cytotoxicity at 10 µM was -84.6%.

As to `COc1c(CNC(c2ccccc2F)c2nccn2C)c(C)nn1C` (stereo not given), the cytotoxicity at 10 µM was -13.9%.

In the case of `Cc1ncc(CN(C)Cc2nc3cc(Cl)ccc3n2C)s1`, the cytotoxicity at 10 µM was -42.9%.

As for `CCN(Cc1cccc(Cl)c1)Cc1ncc(C(C)(C)C)o1`, the cytotoxicity at 10 µM was 11.2%.

In the case of `Cc1nn2cnnc2c(C)c1CCC(=O)Nc1nnc(C2CC2)s1`, the cytotoxicity at 10 µM was -2.89%.

For the compound `Cc1nn(C)c(N(C)C)c1CNC(C)Cc1c(F)cccc1F` (stereo not given), the cytotoxicity at 10 µM is -1.03%.

In the case of `O=S1(=O)C[C@@H]2[C@H](C1)N(S(=O)(=O)N1CCCC1)CCN2Cc1ccccc1`, the cytotoxicity at 10 µM is -2.59%.

`CNC(=O)c1sc2ccccc2c1CC1CCCN1Cc1cnc(C)s1` (stereo not given): the cytotoxicity at 10 µM amounted to 2.59%.

As for `Cc1cc(C)n(CC2CCCN2C(=O)c2cccc3[nH]ncc23)n1` (stereo not given), the cytotoxicity at 10 µM is -5.55%.

For `CN(CC(=O)NCC1CCCO1)Cc1nc2c(s1)CCCC2` (stereo not given), the cytotoxicity at 10 µM was 21.6%.

`CCN(c1ccc(C(=O)NCc2cc[nH]n2)cc1)C(C)C`: the cytotoxicity at 10 µM was determined as 11.9%.

Take `COCc1nc(CN2CC(Cc3ccccc3)CC2=O)no1` (stereo not given): the cytotoxicity at 10 µM is -12.8%.

On to `CCc1nnc(C(C)N2CCc3cncnc3C2)o1` (stereo not given), for which the cytotoxicity at 10 µM came to 7.49%.

As for `CN1CCN(c2cc(N3CCCC3CO)ncn2)Cc2ccccc21` (stereo not given), the cytotoxicity at 10 µM is -5.22%.

In the case of `CN(CC(=O)NCC1CCCCC1)S(=O)(=O)c1cccnc1`, the cytotoxicity at 10 µM was determined as 3.82%.

As to `Cc1ccc(CN2CC[C@H]3OCC[C@@H](c4nc(C)no4)[C@H]3C2)cc1`, the cytotoxicity at 10 µM was -6.95%.

Turning to `O=C(c1ccsc1)N1CC[C@H]2C[C@@H](c3nnc(C4CC4)o3)O[C@@H]2C1`, the cytotoxicity at 10 µM was -7.36%.

Consider `CC(=O)N1CC[C@H](c2nc3cc(C)ccc3o2)C1`, for which the cytotoxicity at 10 µM was -4.13%.

Regarding `CC(C)c1cc(C(=O)NCCc2nc(-c3cccnc3)n[nH]2)[nH]n1`, the cytotoxicity at 10 µM stood at 8.02%.

Turning to `CCN(Cc1ccoc1)C(C(N)=O)c1ccc(C#N)cc1` (stereo not given), the cytotoxicity at 10 µM is -18.6%.

For the compound `CCOc1ccccc1CC(=O)N1CCCC(c2ncc[nH]2)C1` (stereo not given), the cytotoxicity at 10 µM was -2.65%.

In the case of `COCC(=O)N(Cc1ccc2cc[nH]c2c1)C1CC1`, the cytotoxicity at 10 µM is -5.54%.

Turning to `CC(C)C(C(=O)O)c1cccc(Cl)c1` (stereo not given), the cytotoxicity at 10 µM is -12.8%.

Turning to `O=C(CCc1ccco1)N1CCC(Nc2cccnn2)CC1`, the cytotoxicity at 10 µM is -20.3%.

Consider `CCc1nnc2n1CCN(C(C(=O)NC1CC1)c1ccc(F)cc1)C2` (stereo not given), for which the cytotoxicity at 10 µM is 2.16%.

With `CCCc1nnsc1C(=O)N1CCN(CC(O)C2CC2)CC1` (stereo not given), the cytotoxicity at 10 µM was -7.78%.

As for `CCOCCCNC(=O)Nc1ccc(F)c(C(N)=O)c1`, the cytotoxicity at 10 µM is -16.9%.

As for `CC(C)c1nc2n(n1)CC(NCC(=O)N(C)Cc1cccs1)CC2` (stereo not given), the cytotoxicity at 10 µM is -10.2%.

With `Cc1ncsc1CCNC(=O)Cn1nc(C)n(Cc2ccccc2)c1=O`, the cytotoxicity at 10 µM stood at 7.48%.

As to `Cc1ccc(Cn2c(=O)[nH]c3csnc3c2=O)cc1`, the cytotoxicity at 10 µM was determined as 2.93%.

In the case of `COCC(=O)NCC1(COc2cnccn2)C[C@@H](O)[C@@H](O)C1` (stereo not given in full), the cytotoxicity at 10 µM came to 2.17%.

As to `O=C1NC2(CCN(CC(=O)N3CCOCC3)CC2)Nc2ccc(Br)cc21`, the cytotoxicity at 10 µM was -0.445%.

Regarding `NC(=O)c1ccc2c(c1)nc1n2CCN(Cc2cccnc2)C1`, the cytotoxicity at 10 µM amounted to 10.3%.

For `Cc1cc(C(=O)N2CCN(c3nc4c(C(C)C)cccc4s3)CC2)on1`, the cytotoxicity at 10 µM is 6.64%.

With `CCN(Cc1noc(C2CC2)n1)Cc1ccc(C#N)cc1F`, the cytotoxicity at 10 µM is -1.74%.

Regarding `CC(=O)N1CCCN(C(=O)c2cnn(C(C)(C)C)c2C)CC1`, the cytotoxicity at 10 µM amounted to 2.89%.

`CS(=O)(=O)NCC1CCCN(C(=O)Nc2cccc3ccccc23)C1` (stereo not given): the cytotoxicity at 10 µM was -139%.

Regarding `CCN(CC(=O)Nc1c(C)nn(C)c1C)CC(O)c1ccc(C)cc1` (stereo not given), the cytotoxicity at 10 µM was -8.14%.

In the case of `Cc1nc(C2(NCC(=O)NC(=O)NCc3cccs3)CCCCC2)no1`, the cytotoxicity at 10 µM is -9.52%.

Turning to `O=S1(=O)CCC(S(=O)(=O)c2cccc(S(=O)(=O)N3CCOCC3)c2)C1` (stereo not given), the cytotoxicity at 10 µM was 3.42%.

For the compound `COc1ccc(S(=O)(=O)N2CCC[C@@H]3CN(C(=O)C4CC4)C[C@@H]32)cc1F`, the cytotoxicity at 10 µM came to 3.75%.

On to `Cc1cccc(-c2nnn3c2COC(CNC(=O)N2CCCC2)C3)c1` (stereo not given), for which the cytotoxicity at 10 µM was -94.5%.

Take `CS(=O)(=O)N1CCc2[nH]cnc2C12CCN(C(=O)c1ccc[nH]1)CC2`: the cytotoxicity at 10 µM is -1.42%.

Take `COc1ccc2c(c1)CC(C(=O)N(C)Cc1noc3c1CCCC3)CO2` (stereo not given): the cytotoxicity at 10 µM was -0.551%.

In the case of `COCC(=O)N1CCC(C)(c2cc(O)[nH]n2)CC1`, the cytotoxicity at 10 µM is -6.92%.

For the compound `c1cncc(OCc2nc(C3CC3)nn2-c2ccc3c(c2)OCCO3)c1`, the cytotoxicity at 10 µM is 2.4%.

For `Cc1cc(CN(C)CCN(C)c2ccccc2)no1`, the cytotoxicity at 10 µM was -4.65%.

In the case of `CCn1nc(C)c2c1cnn2CC(=O)N1CCN(C)CC1`, the cytotoxicity at 10 µM worked out at 4.92%.

`CCN(C(=O)CSc1ccc(C(F)(F)F)cn1)C1CC1`: the cytotoxicity at 10 µM turned out to be 7.77%.

In the case of `Cc1cccc2nc(CSCc3nnnn3C(C)C)cn12`, the cytotoxicity at 10 µM worked out at 1.24%.

Consider `O=C(NCc1cc[nH]n1)NC1CCCN(c2ncccn2)C1` (stereo not given), for which the cytotoxicity at 10 µM was -2.26%.

Take `CCOc1ncccc1C(=O)N(C)Cc1ncc(C)c(OC)c1C`: the cytotoxicity at 10 µM was determined as 3.06%.

For the compound `Fc1ccc(CN2CCCC2Cn2cncn2)c2ncccc12` (stereo not given), the cytotoxicity at 10 µM turned out to be 11.7%.

On to `COCc1noc(-c2ccc(N3CCCCC3CO)nc2)n1` (stereo not given), for which the cytotoxicity at 10 µM was -2.38%.

Turning to `CSc1[nH]nc(NC(=O)c2cccnc2)c1C#N`, the cytotoxicity at 10 µM is -4.87%.

`c1cnnc(N[C@@H]2CC[C@@H]3CN(Cc4c[nH]c5ccccc45)C[C@@H]32)c1`: the cytotoxicity at 10 µM is 3.33%.

As to `CC(CN1CCC2(CC1)N=C(c1cccnc1)NC2=O)c1ccccc1` (stereo not given), the cytotoxicity at 10 µM came out at 4.5%.

In the case of `CCn1cnnc1CNC(=O)N1CCN(c2ccccc2O)CC1`, the cytotoxicity at 10 µM was -1.47%.

For `c1csc(CN2CCCN(c3ccc(Cn4ccnc4)cn3)CC2)c1`, the cytotoxicity at 10 µM was -18.2%.

Regarding `COc1ncccc1C1CC(=O)Nc2cc(NS(C)(=O)=O)ccc21` (stereo not given), the cytotoxicity at 10 µM is -8.1%.

With `O=C(NCc1ccco1)[C@H]1C[C@H]2OCC[C@H]2N(S(=O)(=O)C2CC2)C1`, the cytotoxicity at 10 µM was -1.48%.

Take `CSc1ccc(Cl)c(C(=O)N2CCCC(CNS(C)(=O)=O)C2)c1` (stereo not given): the cytotoxicity at 10 µM is -5.92%.

`CCC[C@@H]1CN(S(=O)(=O)c2ccc(C)c(F)c2)C[C@H]1N(C)C`: the cytotoxicity at 10 µM is 26.7%.

`Cc1ccc(OCCCC(=O)NC(C)c2nnc3n2CCC3)cc1` (stereo not given): the cytotoxicity at 10 µM is -15%.

As for `Cc1cc(CS(=O)(=O)c2ccccc2)no1`, the cytotoxicity at 10 µM is 10.5%.

Consider `COc1ccc(C(C#N)NC(=O)Cc2ccc(F)c(F)c2)c(OC)c1` (stereo not given), for which the cytotoxicity at 10 µM came out at 21.6%.

Turning to `Cc1ccc(C2(O)CCN(C(=O)c3cccc(S(C)(=O)=O)c3)CC2)nc1`, the cytotoxicity at 10 µM is -5.3%.

Consider `COc1ccc(CN(C)CC(=O)NC2(C)CCS(=O)(=O)C2)cc1F` (stereo not given), for which the cytotoxicity at 10 µM turned out to be 7.44%.

Take `Cc1ccc(C(C(=O)NCCN2CCC(CO)CC2)N(C)C)cc1` (stereo not given): the cytotoxicity at 10 µM was -10.2%.

Regarding `COc1ccc(C(=O)N2CC(=O)N(CC3CC3)CC(O)C2)cc1` (stereo not given), the cytotoxicity at 10 µM turned out to be 4.77%.

`COc1ccc(CNc2c(C)nn(C(C)C)c2C)cc1OC`: the cytotoxicity at 10 µM was -38.5%.

As for `O=C(c1ccsc1)N1C[C@@H]2CCN(c3cccnc3)C[C@@H]2C1`, the cytotoxicity at 10 µM is -69.3%.

As to `CN(C)S(=O)(=O)N1CCC(c2cccc(Cc3ccccc3Cl)n2)CC1`, the cytotoxicity at 10 µM came to 55.9%.
